Like-named read-outs stand apart in the source and are kept apart here.
Assays:
[1] = test system: patients with advanced cancer; test: Safety and tolerability: treatment-emergent adverse events; assay type: in vivo, human
In short: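 Patients aged 18 or over with ECOG 0–1 got oral test compound twice daily, 2w/2w or 3w/1w per 28-day cycle, in a 3+3 escalation. Each dose level had at least 3 DLT-evaluable patients. AEs graded by CTCAE v4.03, and investigators judged relation to treatment. AE frequency and percentage given per arm for all patients dosed.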

[2] = test system: patients with advanced or metastatic cancers; test: Antitumor activity; assay type: in vivo, human; conditions: for median PFS: advanced cancers
[3] = test system: 4T1-luciferase–positive preclinical tumor models of triple-negative breast cancer; conditions: in vitro and in vivo; cited from earlier work
[4] = test system: patients with grade 4 glioma; test: Antitumor activity; assay type: in vivo, human
In short: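 Patients with grade 4 glioma (IDH1/2-mutant or IDH wild-type) got oral test compound twice daily in 28-day cycles: dose escalation on 2w/2w or 3w/1w, expansion at 50 mg 2w/2w. RANO response by CT or MRI at baseline and days 22–28 of every other cycle until confirmed progression or withdrawal. CR/PR confirmed and reported as frequency. PFS and OS by Kaplan–Meier.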

[5] = cited from earlier work; for NOAEL daily AUC threshold for cardiotoxicity: established preclinically in rats and dogs
[6] = Plasma pharmacokinetics of LY3200882; assay type: in vivo, human
In short: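 Oral test compound twice daily on 2w/2w or 3w/1w schedules, 5–50 mg. Plasma measured by validated LC-MS/MS. Cmax, tmax, AUC, CL/F and V/F estimated noncompartmentally. Dose proportionality tested by a power model on log-transformed Cmax and AUC with dose as fixed effect. Steady state and accumulation inferred from t1/2.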

T-cell proliferation = conditions: preclinical; cited from earlier work
[7] = test system: patients with pancreatic cancer; conditions: patients with treatment-naïve advanced pancreatic cancer; cited from earlier work
[8] = Any grade, Japanese cohort (N = 9)
[9] = Any grade, grade 4 glioma expansion, RP2D 2w/2w (N = 40)
[10] = Any grade, schedule A 2w/2w escalation (N = 30)
[11] = Any grade, schedule B 3w/1w escalation (N = 32)
[12] = Grade ≥3, Japanese cohort (N = 9)
[13] = Grade ≥3, grade 4 glioma expansion, RP2D 2w/2w (N = 40)
[14] = Grade ≥3, schedule A 2w/2w escalation (N = 30)
[15] = Grade ≥3, schedule B 3w/1w escalation (N = 32)
[16] = of a total of 139 patients, LY3200882-based therapies
[17] = schedule A 2w/2w escalation (N = 30)
[18] = schedule B 3w/1w escalation (N = 32)
[19] = grade 4 glioma expansion, RP2D 2w/2w (N = 40)
[20] = single patient, IDH WT grade 4 glioma, monotherapy 50 mg twice a day 2w/2w

CC(C)(O)c1cc(Nc2cc(Oc3cn(C4CC4)nc3C3CCOCC3)ccn2)ccn1 [LY3200882]
Dose-limiting toxicities ([1]; 2w/2w and 3w/1w schedules): not observed
Recommended phase II dose (RP2D) ([1]; 2w/2w schedule): 50 mg twice a day
Recommended phase II dose (RP2D) ([1]; 3w/1w schedule): 35 mg twice a day
ALT increased (study treatment-related AE) [1, 8]: 1 (11) n (%)
Anemia (study treatment-related AE) [1, 8]: 1 (11) n (%)
Fatigue (study treatment-related AE) [1, 8]: 0 (0) n (%)
Nausea (study treatment-related AE) [1, 8]: 1 (11) n (%)
Subjects with ≥1 TEAE related to study treatment [1, 8]: 3 (33) n (%)
ALT increased (study treatment-related AE) [1, 9]: 0 (0) n (%)
Anemia (study treatment-related AE) [1, 9]: 0 (0) n (%)
Fatigue (study treatment-related AE) [1, 9]: 4 (10) n (%)
Nausea (study treatment-related AE) [1, 9]: 0 (0) n (%)
Subjects with ≥1 TEAE related to study treatment [1, 9]: 10 (25) n (%)
ALT increased (study treatment-related AE) [1, 10]: 0 (0) n (%)
Anemia (study treatment-related AE) [1, 10]: 1 (3) n (%)
Fatigue (study treatment-related AE) [1, 10]: 0 (0) n (%)
Nausea (study treatment-related AE) [1, 10]: 1 (3) n (%)
Subjects with ≥1 TEAE related to study treatment [1, 10]: 10 (33) n (%)
ALT increased (study treatment-related AE) [1, 11]: 2 (6) n (%)
Anemia (study treatment-related AE) [1, 11]: 1 (3) n (%)
Fatigue (study treatment-related AE) [1, 11]: 1 (3) n (%)
Nausea (study treatment-related AE) [1, 11]: 1 (3) n (%)
Subjects with ≥1 TEAE related to study treatment [1, 11]: 10 (31) n (%)
ALT increased (study treatment-related AE) [1, 12]: 0 (0) n (%)
Anemia (study treatment-related AE) [1, 12]: 0 (0) n (%)
Fatigue (study treatment-related AE) [1, 12]: 0 (0) n (%)
Nausea (study treatment-related AE) [1, 12]: 0 (0) n (%)
Subjects with ≥1 TEAE related to study treatment [1, 12]: 0 (0) n (%)
ALT increased (study treatment-related AE) [1, 13]: 0 (0) n (%)
Anemia (study treatment-related AE) [1, 13]: 0 (0) n (%)
Fatigue (study treatment-related AE) [1, 13]: 0 (0) n (%)
Nausea (study treatment-related AE) [1, 13]: 0 (0) n (%)
Subjects with ≥1 TEAE related to study treatment [1, 13]: 0 (0) n (%)
ALT increased (study treatment-related AE) [1, 14]: 0 (0) n (%)
Anemia (study treatment-related AE) [1, 14]: 0 (0) n (%)
Fatigue (study treatment-related AE) [1, 14]: 0 (0) n (%)
Nausea (study treatment-related AE) [1, 14]: 0 (0) n (%)
Subjects with ≥1 TEAE related to study treatment [1, 14]: 0 (0) n (%)
ALT increased (study treatment-related AE) [1, 15]: 0 (0) n (%)
Anemia (study treatment-related AE) [1, 15]: 0 (0) n (%)
Fatigue (study treatment-related AE) [1, 15]: 0 (0) n (%)
Nausea (study treatment-related AE) [1, 15]: 0 (0) n (%)
Subjects with ≥1 TEAE related to study treatment [1, 15]: 0 (0) n (%)
Cardiovascular AEs ([1]; LY3200882 as monotherapy): no cardiovascular AEs were observed
Deaths related to study treatment ([1]; overall): none
Patients with SAEs related to study drug ([1]; overall, 3 patients, only in combination expansion arms): 2.2%
Patients with at least 1 serious AE (SAE) ([1]; overall, 24 patients): 17.3%
Deaths reported in the study ([1]; overall, 63 deaths): 45.3%
Patients with TEAEs that were study-treatment (LY3200882) related ([1]; overall, all arms, 55 patients): 39.6%
Patients who experienced ≥1 TEAE ([1]; overall, all arms, 130 of 139 treated patients): 93.5%
median OS ([2]; 35 mg twice a day 3w/1w (8 patients), 95% CI 2.6–NE): 4.0 months
median OS ([2]; 50 mg twice a day 2w/2w (17 patients), 95% CI 1.2–11.4): 6.1 months
Best overall response: CR ([2]; Japanese cohort (N = 9)): 0 (0) n (%)
Best overall response: Nonevaluable ([2]; Japanese cohort (N = 9)): 1 (11) n (%)
Best overall response: PR ([2]; Japanese cohort (N = 9)): 0 (0) n (%)
Best overall response: Progressive disease ([2]; Japanese cohort (N = 9)): 8 (89) n (%)
Best overall response: SD ([2]; Japanese cohort (N = 9)): 0 (0) n (%)
DCR (CR/PR/SD) ([2]; Japanese cohort (N = 9)): 0 (0) n (%)
ORR (CR/PR) ([2]; Japanese cohort (N = 9)): 0 (0) n (%)
median PFS ([2]; 35 mg twice a day 3w/1w (n = 8), 95% CI 0.8–2.6): 1.7 months
median PFS ([2]; 50 mg twice a day 2w/2w (n = 17), 95% CI 0.9–2.0): 1.8 months
Patients who achieved radiologic CR/PR [2, 16]: 11 patients
Patients who had SD [2, 16]: 28 patients
DCR ([2]; overall study population): 28.1%
Best overall response: CR [2, 17]: 0 (0) n (%)
Best overall response: Nonevaluable [2, 17]: 8 (27) n (%)
Best overall response: PR [2, 17]: 1 (3) n (%)
Best overall response: Progressive disease [2, 17]: 15 (50) n (%)
Best overall response: SD [2, 17]: 6 (20) n (%)
DCR (CR/PR/SD) [2, 17]: 7 (23) n (%)
ORR (CR/PR) [2, 17]: 1 (3) n (%)
Best overall response: CR [2, 18]: 0 (0) n (%)
Best overall response: Nonevaluable [2, 18]: 4 (13) n (%)
Best overall response: PR [2, 18]: 1 (3) n (%)
Best overall response: Progressive disease [2, 18]: 20 (63) n (%)
Best overall response: SD [2, 18]: 7 (22) n (%)
DCR (CR/PR/SD) [2, 18]: 8 (25) n (%)
ORR (CR/PR) [2, 18]: 1 (3) n (%)
Effect on tumors in 4T1 models [3]: durable tumor regression
Duration of response (RANO PR) ([4]; dose escalation, 1 patient IDH 1–mutant grade 4 glioma, 3w/1w schedule): 3.9 months
Duration of response (RANO PR) ([4]; dose escalation, 1 patient IDH WT grade 4 glioma, 2w/2w schedule): 19 months
Duration of response (RANO PR) ([4]; dose-expansion arm, 1 patient IDH WT grade 4 glioma, 50 mg twice a day 2w/2w): 5.6 months
median OS ([4]; dose-expansion arm, 15 patients with recurrent IDH mutant grade 4 glioma, 95% CI 7.3–NE): 10.6 months
median OS ([4]; dose-expansion arm, 25 patients with IDH WT grade 4 glioma, 95% CI 4.6–9.7): 8.2 months
median PFS ([4]; dose-expansion arm, IDH mutant, 95% CI 1.3–1.8): 1.7 months
Best overall response: CR [4, 19]: 0 (0) n (%)
Best overall response: Nonevaluable [4, 19]: 7 (18) n (%)
Best overall response: PR [4, 19]: 1 (3) n (%)
Best overall response: Progressive disease [4, 19]: 26 (65) n (%)
Best overall response: SD [4, 19]: 6 (15) n (%)
DCR (CR/PR/SD) [4, 19]: 7 (18) n (%)
ORR (CR/PR) [4, 19]: 1 (3) n (%)
Time remained on trial [4, 20]: 30.4 months
Tumor reduction by RANO assessment [4, 20]: 94%
NOAEL daily AUC threshold for cardiotoxicity ([5]; 2w/2w schedule): 3.4 mg X h/L
NOAEL daily AUC threshold for cardiotoxicity ([5]; 3w/1w schedule): 1.56 mg X h/L
NOAEL for cardiotoxicity (AUC) ([5]; nonclinical toxicology studies): 3.4 mg X hours/L
PK profile linearity ([6]; 5- to 50-mg dose range): linear with dose and time
Doses after which steady state would be achieved ([6]; based on the short t1/2): 2 doses
Time at which peak concentration was reached after administration ([6]; oral, patients): 2 h
mean CL/F ([6]; oral, patients): 57.3 L/h
mean V/F ([6]; oral, patients): 559 L
Accumulation ratio ([6]; steady state, twice a day, based on the short t1/2): 1.4 fold
Effect on its own metabolism ([6]; suggested by PK constant over time): neither an inhibitor nor an inducer of its own metabolism
Immunomodulatory effects (T-cell proliferation): induction of T-cell proliferation

FOLFIRINOX
ORR [7]: 31.6%

Source: article PMC9414273 (Clinical Cancer Research, 2021)
